We go through 1 compound from ChEMBL document CHEMBL2384910, “Lead optimization of 5-amino-6-(2,2-dimethyl-5-oxo-4-phenylpiperazin-1-yl)-4-hydroxyhexanamides to reduce a cardiac safety issue: discovery of DS-8108b, an orally active renin inhibitor” (Bioorg Med Chem, 2013).

Series [1] concerns Oryctolagus cuniculus. The series is described as follows: Cardiotoxicity in anesthetized New Zealand White rabbit assessed as change in heart rate at 1 mg/kg/min, iv after 10 mins relative to baseline. Format: toxicity, organism-based. As to conditions: in vivo. Details: route intravenous. The essentials:
(§1)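 Female NZW rabbits anesthetized with ketamine 35 mg/kg ip plus xylazine 5 mg/kg ip, tracheotomized, ventilated with room air. ECG and systemic pressure monitored; HR, PR, QRS, QT, QTc quantified. After stabilization, continuous iv infusion 1 mg/kg/min for 1 h; values at 10 min as % change from baseline.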

Series [2] deals with Cynomolgus monkey. The experiment in a line: Inhibition of renin in po dosed furosemide pretreated cynomolgus monkey assessed as reduction in mean arterial blood pressure. The format is functional, organism-based. The following applies: Macaca fascicularis. The essentials:
(§2)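 Conscious freely moving telemetered cynomolgus monkeys (n = 6), furosemide 5 mg/kg/day im for 3 days before dosing; fasted from morning, fed ≥8 h post-dose. Oral 1, 3, 10 mg/kg or 1% methylcellulose, crossover design; arterial pressure recorded from −3 to 24 h; hourly mean MAP; mean ± SEM.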

Series [3] relates to Heart. The experiment in a line: Cardiotoxicity in New Zealand White rabbit heart assessed as change in QRS width at 100 uM after 20 mins relative to baseline. The format is toxicity, tissue-based, Oryctolagus cuniculus. The essentials: (§3)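 Isolated Langendorff-perfused hearts from female NZW rabbits anesthetized with thiopental 30 mg/kg iv; heart excised into chilled Krebs-Henseleit solution. After parameters stabilized, compound perfused at 10, 30 and 100 µM for 20 min; ECG changes expressed as % change from baseline.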

The test system of series [4] is Oryctolagus cuniculus. The series is described as follows: Cardiotoxicity in anesthetized New Zealand White rabbit assessed as change in […] at 1 mg/kg/min, iv after 10 mins relative to baseline. Format: toxicity, organism-based. Set-up: route intravenous. The following applies: in vivo. Summed up:
as §1

For series [5], the target named is Voltage-gated inwardly rectifying potassium channel KCNH2 (Homo sapiens, UniProt Q12809). The experiment in a line: Inhibition of human ERG channel expressed in CHOK1 cells at 100 uM after 5 mins by patch clamp technique. Format: cell-based. The following applies: cho-k1, 5 min. The essentials:
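CHO-K1 cells stably expressing hERG; automated patch clamp. Holding −80 mV, step to +50 mV for 2 s, then −40 mV for 2 s; tail peak current measured. Compound incubated 5 min.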

In another series the test system is Canis familiaris. The series is described as follows: Cardiotoxicity in anesthetized beagle dog assessed as change in QRS width at 0.5 mg/kg/min, iv after 30 mins relative to baseline. As to conditions: in vivo, 0.5 h. The format is toxicity, organism-based, Canis lupus familiaris. Set-up: route intravenous. The essentials:
(§4)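 Anesthetized dogs; after ECG parameters stabilized, compound infused iv continuously at 0.5 mg/kg/min for 1 h. ECG changes at 30 min as % change from baseline; 2 mL blood drawn from left femoral artery for plasma drug concentration.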

In series [6] the test system is Heart. The series is described as follows: Cardiotoxicity in New Zealand White rabbit heart assessed as change in heart rate at 100 uM after 20 mins relative to baseline. The format is toxicity, tissue-based, Oryctolagus cuniculus. Summed up:
as §3

In series [7] the target is T1, Renin (Macaca fascicularis) (UniProt Q6DLS0).
T1 sequence (whole entry): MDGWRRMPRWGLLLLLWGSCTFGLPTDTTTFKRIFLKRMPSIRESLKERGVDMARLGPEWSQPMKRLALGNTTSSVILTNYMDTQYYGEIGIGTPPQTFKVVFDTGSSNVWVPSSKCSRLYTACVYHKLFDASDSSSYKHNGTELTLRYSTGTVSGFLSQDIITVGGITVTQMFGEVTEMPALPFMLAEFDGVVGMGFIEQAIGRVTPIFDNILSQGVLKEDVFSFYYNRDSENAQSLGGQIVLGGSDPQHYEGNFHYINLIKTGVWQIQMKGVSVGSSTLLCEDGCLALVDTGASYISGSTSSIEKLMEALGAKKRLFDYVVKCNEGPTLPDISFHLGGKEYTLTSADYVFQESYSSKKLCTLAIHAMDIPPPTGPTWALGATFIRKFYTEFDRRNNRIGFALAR
The experiment in a line: Ratio of compound IC50 to aliskiren IC50 for renin in cynomolgus monkey plasma.

The subject of series [8] is Cynomolgus monkey. The series is described as follows: Cardiotoxicity in cynomolgus monkey assessed as change in pulse rate at 1000 mg/kg, po after 4 hrs relative to baseline. The following applies: in vivo.
In another series the target is T2, Renin (Homo sapiens, UniProt P00797).
T2 sequence (P00797 whole entry): T1 sequence (whole entry) with A68T, L214I, A235S
The experiment in a line: Inhibition of human recombinant renin using Arg-Glu(EDANS)-Ile-His-Pro-Phe-His-Leu-Val-Ile-His-Thr-Lys (DABCYL)-Arg as substrate incubated for 10 mins prior to substrate addition measured after 90 mins by fluorescence assay. The essentials: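 Trypsin-activated recombinant human renin in 50 mM Tris-HCl pH 7.9, 100 mM NaCl, preincubated with compound 10 min at room temperature; FRET substrate Arg-Glu(EDANS)…Lys(DABCYL)-Arg added, 90 min at 37 °C.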

For series [9], the system named is Oryctolagus cuniculus. The series is described as follows: Cardiotoxicity in anesthetized New Zealand White rabbit assessed as change in QRS width at 1 mg/kg/min, iv after 10 mins relative to baseline. The format is toxicity, organism-based. Set-up: route intravenous. The following applies: in vivo. Summed up:
as §1

Series [10] relates to Cynomolgus monkey. The experiment in a line: Inhibition of renin in furosemide pretreated cynomolgus monkey assessed as reduction in mean arterial blood pressure at 1 to 10 mg/kg, po up to 24 hrs. The format is functional, organism-based. As to conditions: Macaca fascicularis. The essentials: as §2
A short description of series [11]: Plasma concentration in beagle dog at 0.5 mg/kg/min, iv after 30 mins. The format is ADME, organism-based, Canis lupus familiaris. Set-up: route intravenous. The essentials: as §4
Series [12] deals with Cynomolgus monkey. The experiment in a line: Cardiotoxicity in conscious cynomolgus monkey assessed as change in heart rate at 1000 mg/kg, po after 4 hrs relative to baseline. The following applies: in vivo.
The target in series [13] is Sodium channel protein type 5 subunit alpha (Homo sapiens, UniProt Q14524). The experiment in a line: Inhibition of human voltage-gated Na channel 1.5 expressed in HEK293 cells at 100 uM after 2 mins by patch clamp technique. The format is cell-based. The following applies: hek293, 2 min. The essentials:
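HEK293 cells stably expressing hNav1.5; automated patch clamp. 20 ms pulses to −10 mV from −120 mV holding at 1 Hz continuously; peak sodium current measured; compound incubated 2 min.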
(In general: The patch-clamp technique gives a direct electrical read-out from membranes.)

Another series concerns Rattus norvegicus. The experiment in a line: Cardiotoxicity in Sprague-Dawley rat electrophysiology model assessed as QRS complex abnormalities at 10 mg/kg, iv by ECG analysis. Format: toxicity, organism-based. Set-up: dose 10 mg/kg, route intravenous. The following applies: in vivo. Summed up:
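Male Sprague-Dawley rats anesthetized with inactin 100 mg/kg ip; surface lead II ECG recorded continuously. Compounds given as iv bolus via right jugular vein catheter after stabilization; QRS complex abnormality scored as no, moderate or severe change; n = 2 at 10 mg/kg.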

The subject of series [14] is Heart. The series is described as follows: Cardiotoxicity in New Zealand White rabbit heart assessed as change in […] at 100 uM after 20 mins relative to baseline. Format: toxicity, tissue-based, Oryctolagus cuniculus. The essentials:
as §3

Series [15] relates to Oryctolagus cuniculus. The experiment in a line: Cardiotoxicity in anesthetized New Zealand White rabbit assessed as change in QTc interval at 1 mg/kg/min, iv after 10 mins relative to baseline. The following applies: in vivo. Set-up: route intravenous. Format: toxicity, organism-based. Summed up:
as §1

Structures are written as SMILES. Residue numbers refer to the chain shown, from its start. Activity calls are given as the source filed them. The rule behind the calls is not given here.

Chain of Sodium channel protein type 5 subunit alpha (Q14524 whole entry): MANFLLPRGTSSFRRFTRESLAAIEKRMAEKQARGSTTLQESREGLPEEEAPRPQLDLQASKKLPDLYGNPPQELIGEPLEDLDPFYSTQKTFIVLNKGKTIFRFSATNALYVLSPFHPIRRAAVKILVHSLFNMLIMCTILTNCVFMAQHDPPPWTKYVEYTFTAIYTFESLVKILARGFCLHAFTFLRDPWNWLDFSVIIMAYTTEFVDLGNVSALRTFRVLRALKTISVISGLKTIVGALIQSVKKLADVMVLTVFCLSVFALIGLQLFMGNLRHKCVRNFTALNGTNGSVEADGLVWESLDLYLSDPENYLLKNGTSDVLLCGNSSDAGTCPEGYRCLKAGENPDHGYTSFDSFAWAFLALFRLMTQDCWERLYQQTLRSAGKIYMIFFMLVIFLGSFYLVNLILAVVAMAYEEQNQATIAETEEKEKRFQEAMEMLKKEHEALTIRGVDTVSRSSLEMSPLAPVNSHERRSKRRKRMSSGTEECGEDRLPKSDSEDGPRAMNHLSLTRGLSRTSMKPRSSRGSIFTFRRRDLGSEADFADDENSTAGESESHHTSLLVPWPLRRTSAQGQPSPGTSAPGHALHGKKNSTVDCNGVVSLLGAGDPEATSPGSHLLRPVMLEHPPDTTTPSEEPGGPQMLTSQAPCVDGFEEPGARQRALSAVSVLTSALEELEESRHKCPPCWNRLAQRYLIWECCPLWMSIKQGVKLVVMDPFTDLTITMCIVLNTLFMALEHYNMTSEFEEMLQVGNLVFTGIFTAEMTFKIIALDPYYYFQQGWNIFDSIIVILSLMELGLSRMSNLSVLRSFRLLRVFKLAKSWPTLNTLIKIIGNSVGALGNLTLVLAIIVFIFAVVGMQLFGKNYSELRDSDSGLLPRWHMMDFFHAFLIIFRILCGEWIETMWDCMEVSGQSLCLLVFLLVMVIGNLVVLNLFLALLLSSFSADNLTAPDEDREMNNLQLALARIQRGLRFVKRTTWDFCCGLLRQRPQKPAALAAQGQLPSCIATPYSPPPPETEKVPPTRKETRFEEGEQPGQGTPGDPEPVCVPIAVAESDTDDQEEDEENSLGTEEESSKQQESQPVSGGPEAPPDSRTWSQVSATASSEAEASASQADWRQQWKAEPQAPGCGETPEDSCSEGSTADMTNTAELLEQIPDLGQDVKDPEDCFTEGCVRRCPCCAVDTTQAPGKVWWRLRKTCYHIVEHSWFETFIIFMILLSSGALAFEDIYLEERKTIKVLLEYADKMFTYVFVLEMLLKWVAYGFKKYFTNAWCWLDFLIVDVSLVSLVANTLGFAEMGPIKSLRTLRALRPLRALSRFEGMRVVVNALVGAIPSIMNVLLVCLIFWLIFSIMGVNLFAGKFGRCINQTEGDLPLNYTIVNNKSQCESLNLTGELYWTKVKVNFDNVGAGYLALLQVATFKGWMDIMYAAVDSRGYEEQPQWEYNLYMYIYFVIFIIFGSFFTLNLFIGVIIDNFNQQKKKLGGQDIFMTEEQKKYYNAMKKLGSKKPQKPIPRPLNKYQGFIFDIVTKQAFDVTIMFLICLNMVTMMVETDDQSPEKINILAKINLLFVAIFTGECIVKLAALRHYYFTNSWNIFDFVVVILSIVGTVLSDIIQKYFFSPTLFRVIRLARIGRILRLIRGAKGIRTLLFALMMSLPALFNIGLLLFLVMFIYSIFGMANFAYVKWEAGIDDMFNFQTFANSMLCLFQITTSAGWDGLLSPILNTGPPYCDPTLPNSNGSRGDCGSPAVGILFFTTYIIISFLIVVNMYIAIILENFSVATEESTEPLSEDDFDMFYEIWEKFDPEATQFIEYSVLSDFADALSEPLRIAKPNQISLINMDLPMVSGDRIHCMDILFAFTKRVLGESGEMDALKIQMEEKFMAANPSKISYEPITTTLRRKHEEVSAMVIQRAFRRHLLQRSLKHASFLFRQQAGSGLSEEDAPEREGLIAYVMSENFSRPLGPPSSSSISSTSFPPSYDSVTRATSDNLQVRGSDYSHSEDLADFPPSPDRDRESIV
Chain of Voltage-gated inwardly rectifying potassium channel KCNH2 (Q12809 whole entry): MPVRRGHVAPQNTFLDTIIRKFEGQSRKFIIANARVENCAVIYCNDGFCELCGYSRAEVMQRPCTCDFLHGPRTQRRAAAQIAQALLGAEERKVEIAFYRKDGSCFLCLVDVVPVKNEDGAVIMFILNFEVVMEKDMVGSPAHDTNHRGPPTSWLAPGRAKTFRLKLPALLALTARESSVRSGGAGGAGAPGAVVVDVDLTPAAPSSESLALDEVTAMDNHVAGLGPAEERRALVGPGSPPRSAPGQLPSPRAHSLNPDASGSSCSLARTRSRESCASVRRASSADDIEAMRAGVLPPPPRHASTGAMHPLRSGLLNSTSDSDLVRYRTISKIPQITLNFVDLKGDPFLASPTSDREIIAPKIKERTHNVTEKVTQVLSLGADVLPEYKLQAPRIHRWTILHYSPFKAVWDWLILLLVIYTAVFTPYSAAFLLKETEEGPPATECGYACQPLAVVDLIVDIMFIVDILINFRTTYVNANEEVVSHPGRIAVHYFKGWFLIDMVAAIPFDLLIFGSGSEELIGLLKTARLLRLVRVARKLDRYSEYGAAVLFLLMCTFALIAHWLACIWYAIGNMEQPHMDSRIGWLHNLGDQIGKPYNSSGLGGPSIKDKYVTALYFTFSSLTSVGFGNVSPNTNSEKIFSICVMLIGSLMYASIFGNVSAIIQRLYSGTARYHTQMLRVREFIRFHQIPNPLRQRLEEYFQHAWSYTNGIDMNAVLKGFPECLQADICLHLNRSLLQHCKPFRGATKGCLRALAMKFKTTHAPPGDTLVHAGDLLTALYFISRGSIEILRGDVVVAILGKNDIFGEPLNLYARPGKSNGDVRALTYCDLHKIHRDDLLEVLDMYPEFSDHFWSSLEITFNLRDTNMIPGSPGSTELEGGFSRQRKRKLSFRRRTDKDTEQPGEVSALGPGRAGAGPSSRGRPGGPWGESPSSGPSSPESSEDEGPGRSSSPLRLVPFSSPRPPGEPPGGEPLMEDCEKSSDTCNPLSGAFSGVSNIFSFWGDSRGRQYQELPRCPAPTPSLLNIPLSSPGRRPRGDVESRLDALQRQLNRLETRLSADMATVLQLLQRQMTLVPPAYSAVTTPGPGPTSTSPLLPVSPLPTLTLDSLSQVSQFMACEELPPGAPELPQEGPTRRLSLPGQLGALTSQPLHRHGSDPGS

Regarding `CC[C@H](C[C@H](O)[C@@H](N)CN1CC(=O)N(c2ccccc2Cl)CC1(C)C)C(=O)N[C@H]1C2CC3CC1C[C@](O)(C3)C2.O=C(O)/C=C/C(=O)O`, the Activity with Oryctolagus cuniculus [1] was 3.9%; with Heart [3], 1.7%; in the series with Oryctolagus cuniculus [4] it was -1.3%; in the series with Canis familiaris it was 5.8%; with Heart [6], -5.8%; in the series with Cynomolgus monkey [8], 0.3%. Moreover, the Activity is -1.3% in the series with Oryctolagus cuniculus [9]; -4.2% in the series on Cynomolgus monkey [12]; “Non-toxic” in the series with Rattus norvegicus; 1.7% in the series with Heart [14]; 2.7% in the series with Oryctolagus cuniculus [15]. Further, the inhibition result in the series on Cynomolgus monkey [2] is “Dose-dependent effect”. Moreover, the “inhibition (INH)” value in series [5] and in series [13] was “Not Active” each time. For the same compound, the Ratio IC50 in [7] came out at 0.8. Also, the IC50 (commonly the concentration needed to halve the response being measured) on Renin came to 0.9 nM. Also, the inhibition entry in the series with Cynomolgus monkey [10] was “Active”. The compound also came in with a concentration at 0.5 h in [11] of 38100 ng/mL.
